{"source": "ChEMBL document CHEMBL4431374", "about": "“Synthesis and Antitubercular Activity of New Benzo[b]thiophenes” (ACS Med Chem Lett, 2016)", "assay_type_in_all_cases": "functional", "key": {"[1]": {"tested_on": "Mycobacterium tuberculosis", "experiment": "Antitubercular activity against drug resistant active Mycobacterium tuberculosis H37Ra ATCC 25177 after 8 days by XTT reduction menadione assay", "settings": "H37Ra ATCC 25177, 192 h", "in_short": "(§1)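 H37Ra was tested by microdilution in 96-well plates, at 30–0.001 μg/mL in one-third dilutions. Each plate carried a rifampicin and isoniazid dilution series as positive controls. Growth was scored by XTT reduction menadione assay (XRMA) and cross-checked by a final absorbance reading at 600 nm.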"}, "[2]": {"tested_on": "Mycobacterium tuberculosis", "experiment": "Antitubercular activity against drug resistant dormant Mycobacterium tuberculosis H37Ra ATCC 25177 after 12 days by XTT reduction menadione assay", "settings": "H37Ra ATCC 25177, 288 h", "in_short": "as §1"}, "[3]": {"tested_on": "Mycobacterium tuberculosis variant bovis BCG", "experiment": "Antitubercular activity against dormant Mycobacterium bovis BCG ATCC 35734 after 12 days by nitrate reductase assay", "settings": "for MIC90: ATCC 35734, 288 h"}, "[4]": {"tested_on": "Mycobacterium tuberculosis variant bovis BCG", "experiment": "Antitubercular activity against active Mycobacterium bovis BCG ATCC 35734 after 8 days by nitrate reductase assay", "settings": "for MIC90: ATCC 35734, 192 h"}, "[5]": {"tested_on": "Mycobacterium tuberculosis variant bovis BCG", "experiment": "Antitubercular activity against drug resistant dormant Mycobacterium bovis BCG ATCC 35734 at 3 to 30 ug/ml after 12 days by nitrate reductase assay"}}, "note": "Calls of active or inactive are those of the source. The rule behind the calls is not given here.", "data": [{"smiles": "Cc1cc2oc(-c3cc4ccccc4s3)cc(=O)c2cc1Cl", "values": [{"measurement": "MIC90", "setting": "[1]", "value": 9.58, "unit": "µg/mL"}, {"measurement": "MIC90", "setting": "[2]", "value": 9.1, "unit": "µg/mL"}, {"measurement": "MIC90", "setting": "[3]", "value": 0.6, "unit": "µg/mL"}, {"measurement": "MIC90", "setting": "[4]", "value": 0.56, "unit": "µg/mL"}]}, {"smiles": "Cc1ccc2oc(-c3cc4ccccc4s3)cc(=O)c2c1", "values": [{"measurement": "MIC90", "setting": "[1]", "value": 22.9, "unit": "µg/mL"}, {"measurement": "MIC90", "setting": "[2]", "value": 7.22, "unit": "µg/mL"}, {"measurement": "MIC90", "setting": "[3]", "value": 0.61, "unit": "µg/mL"}, {"measurement": "MIC90", "setting": "[4]", "value": 0.62, "unit": "µg/mL"}]}, {"smiles": "Cc1ccc(C(=O)CC(=O)c2cc3ccccc3s2)c(O)c1", "values": [{"measurement": "MIC90", "setting": "[1]", "value": 8.97, "unit": "µg/mL"}, {"measurement": "MIC90", "setting": "[2]", "value": 9.42, "unit": "µg/mL"}, {"measurement": "MIC90", "setting": "[3]", "value": 1.61, "unit": "µg/mL"}, {"measurement": "MIC90", "setting": "[4]", "value": 1.68, "unit": "µg/mL"}, {"measurement": "Activity", "setting": "[5]", "value": ">97", "unit": "%"}]}, {"smiles": "NNC(=O)c1ccncc1", "note": "[ISONIAZID]", "values": [{"measurement": "MIC90", "setting": "[1]", "value": "> 10", "unit": "µg/mL"}, {"measurement": "MIC90", "setting": "[2]", "value": "> 10", "unit": "µg/mL"}, {"measurement": "MIC90", "setting": "[3]", "value": 0.0078, "unit": "µg/mL"}, {"measurement": "MIC90", "setting": "[4]", "value": 0.075, "unit": "µg/mL"}]}, {"smiles": "O=C(CC(=O)c1ccccc1O)c1cc2ccccc2s1", "values": [{"measurement": "MIC90", "setting": "[1]", "value": 12.4, "unit": "µg/mL"}, {"measurement": "MIC90", "setting": "[2]", "value": 2.87, "unit": "µg/mL"}, {"measurement": "MIC90", "setting": "[3]", "value": 1.36, "unit": "µg/mL"}, {"measurement": "MIC90", "setting": "[4]", "value": 2.34, "unit": "µg/mL"}, {"measurement": "Activity", "setting": "[5]", "value": ">97", "unit": "%"}]}, {"smiles": "Oc1ccc(Cl)cc1-c1cc(-c2cc3ccccc3s2)[nH]n1", "values": [{"measurement": "Activity", "setting": "[5]", "value": ">97", "unit": "%"}]}, {"smiles": "Cc1ccc(O)c(C(=O)CC(=O)c2cc3ccccc3s2)c1", "values": [{"measurement": "MIC90", "setting": "[3]", "value": 0.71, "unit": "µg/mL"}]}, {"smiles": "Cc1ccc(O)c(-c2cc(-c3cc4ccccc4s3)[nH]n2)c1", "values": [{"measurement": "Activity", "setting": "[5]", "value": ">97", "unit": "%"}]}, {"smiles": "O=C(CC(=O)c1cc(Cl)ccc1O)c1cc2ccccc2s1", "values": [{"measurement": "MIC90", "setting": "[1]", "value": 5.3, "unit": "µg/mL"}, {"measurement": "MIC90", "setting": "[2]", "value": 2.73, "unit": "µg/mL"}, {"measurement": "MIC90", "setting": "[3]", "value": 2.7, "unit": "µg/mL"}, {"measurement": "MIC90", "setting": "[4]", "value": 2.22, "unit": "µg/mL"}, {"measurement": "Activity", "setting": "[5]", "value": ">97", "unit": "%"}]}, {"smiles": "Oc1ccccc1-c1cc(-c2cc3ccccc3s2)[nH]n1", "values": [{"measurement": "Activity", "setting": "[5]", "value": ">97", "unit": "%"}]}, {"smiles": "O=C(CC(=O)c1cc(Br)ccc1O)c1cc2ccccc2s1", "values": [{"measurement": "MIC90", "setting": "[1]", "value": 8.04, "unit": "µg/mL"}, {"measurement": "MIC90", "setting": "[2]", "value": 7.11, "unit": "µg/mL"}, {"measurement": "MIC90", "setting": "[3]", "value": 1.77, "unit": "µg/mL"}, {"measurement": "MIC90", "setting": "[4]", "value": 1.16, "unit": "µg/mL"}, {"measurement": "Activity", "setting": "[5]", "value": ">97", "unit": "%"}]}, {"smiles": "Cc1cc(O)c(C(=O)CC(=O)c2cc3ccccc3s2)cc1Cl", "values": [{"measurement": "MIC90", "setting": "[3]", "value": 0.9, "unit": "µg/mL"}, {"measurement": "MIC90", "setting": "[4]", "value": "0.56 to 1.9", "unit": "µg/mL"}, {"measurement": "Activity", "setting": "[5]", "value": ">97", "unit": "%"}]}, {"smiles": "O=C(CC(=O)c1cc(Cl)cc(Cl)c1O)c1cc2ccccc2s1", "values": [{"measurement": "Activity", "setting": "[3]", "value": "Active"}, {"measurement": "Activity", "setting": "[4]", "value": "Active"}]}, {"smiles": "CO[C@H]1/C=C/O[C@@]2(C)Oc3c(C)c(O)c4c(O)c(c(/C=N/N5CCN(C)CC5)c(O)c4c3C2=O)NC(=O)/C(C)=C\\C=C\\[C@H](C)[C@H](O)[C@@H](C)[C@@H](O)[C@@H](C)[C@H](OC(C)=O)[C@@H]1C", "note": "[RIFAMPIN]", "values": [{"measurement": "MIC90", "setting": "[1]", "value": "> 10", "unit": "µg/mL"}, {"measurement": "MIC90", "setting": "[2]", "value": "> 10", "unit": "µg/mL"}, {"measurement": "MIC90", "setting": "[3]", "value": 0.0042, "unit": "µg/mL"}, {"measurement": "MIC90", "setting": "[4]", "value": 0.004, "unit": "µg/mL"}]}]}
